Activity calls are given as the source filed them. The rule behind the calls is not given here. A value given as a limit tells only on which side of the number the result lay.

The results in this text go back to ChEMBL document CHEMBL4765238, “Structure-Based Discovery and Optimization of Benzo[ d]isoxazole Derivatives as Potent and Selective BET Inhibitors for Potential Treatment of Castration-Resistant Prostate Cancer (CRPC)” (J Med Chem, 2018).

For data set [1], the system named is LNCaP. The experiment in a line: Inhibition of BET bromodomain in human LNCaP cells transfected with Luc-tagged PSA and renilla luciferase assessed as reduction in PSA transcriptional activity measured after 24 hrs by dual luciferase reporter gene assay. The following applies: dose 0.4-10 µM. It counts as cell-based. Summed up:
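LNCaP cells transfected with a PSA-luc reporter plasmid, then treated with vehicle or compound at 0.4, 2.0 or 10.0 µM; PSA transcriptional activity read by luciferase; mean ± s.e.m., n = 3; two-tailed Student's t-test.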
(Reporter assays use an easily measured gene product as a stand-in for the process of interest.)

For a further data set, the system named is PC-3. The experiment in a line: Antiproliferative activity against AR-negative human PC-3 cells assessed as reduction in cell viability incubated for 96 hrs by cell-titer glo assay. The class given is functional, cell-based. As to conditions: PC-3, 96 h.
Data set [2] deals with LNCaP C4-2B. The experiment in a line: Antitumor activity against human LNCaP C4-2B cells xenografted in CB17/IcrHSD-Prkdc-SCID mouse assessed as tumor growth inhibition at 50 mg/kg, ip administered 5 times per week for 25 days by caliper analysis. As to conditions: 600 h, time 25 day, read-out: TGI. The class given is functional. Summed up: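 C4-2B cells xenografted in mice; once tumours reached about 100 mm3, mice were randomized and given vehicle or compound at 50 mg/kg i.p. five times per week for 25 days; tumour volume (mean ± s.e.m.) and body weight tracked.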

Data set [3] is described as follows: AUC in Sprague-Dawley rat at 2 mg/kg, iv by LC/MS analysis. Further details: dose 2 mg/kg. The following applies: in vivo. It counts as ADME, organism-based. The essentials: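 Sprague-Dawley rats dosed iv at 2 mg/kg (a separate oral arm received 10 mg/kg); plasma exposure parameters derived from the concentration–time profile.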
Data set [4] concerns VCaP. In words: Inhibition of BET bromodomain in human VCaP cells assessed as suppression of TMPRSS2 mRNA expression at 5 uM incubated for 48 hrs by SYBR green dye based qRT-PCR analysis. The class given is cell-based. Summed up: (§1)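 LNCaP or VCaP cells exposed to vehicle (DMSO) or compound at 5 µM for 48 h; mRNA levels measured by qRT-PCR; mean ± s.e.m., n = 3; two-tailed Student's t-test.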
(In general: In qPCR the cycle at which signal appears reflects the starting amount.)

Data set [5] relates to VCaP. The experiment in a line: Inhibition of BET bromodomain in human VCaP cells assessed as suppression of Myc mRNA expression at 5 uM incubated for 48 hrs by SYBR green dye based qRT-PCR analysis. The class given is cell-based. The essentials:
as §1

Data set [6] deals with LNCaP C4-2B. In words: Inhibition of colony formation in human LNCaP C4-2B cells incubated for 14 days by crystal violet staining based assay. It counts as functional, cell-based. The following applies: dose 0.5-2 µM, time 14.0 day. Summed up: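 C4-2B cells cultured with vehicle (DMSO) or compound at 0.5, 1.0 or 2.0 μM for 14 days, then colonies stained and counted against vehicle.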

Data set [7] is described as follows: Toxicity in CB17/IcrHSD-Prkdc-SCID mouse xenografted with human LNCaP C4-2B cells assessed as effect on animal behaviour at 50 mg/kg, ip administered 5 times per week for 25 days. The class given is organism-based. As to conditions: in vivo, 600 h, time 25 day. Summed up: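 C4-2B xenograft mice randomized once tumors reached about 100 mm3. Vehicle or compound given i.p. at 50 mg/kg, five times per week, over a 25-day treatment period. Tolerability judged from body weight, tracked across treatment days, and from general behaviour.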
(In general: In xenograft studies the graft and the host belong to different species.)

Data set [8] relates to LNCaP. In words: Inhibition of BET bromodomain in human LNCaP cells assessed as suppression of TMPRSS2 mRNA expression at 5 uM incubated for 48 hrs by SYBR green dye based qRT-PCR analysis. It counts as cell-based. Summed up: as §1
Data set [9] concerns VCaP. In words: Inhibition of BET bromodomain in human VCaP cells assessed as suppression of full-length androgen receptor mRNA expression at 5 uM incubated for 48 hrs by SYBR green dye based qRT-PCR analysis. It counts as cell-based. Summed up: as §1
The test system of data set [10] is LNCaP. The experiment in a line: Inhibition of BET bromodomain in human LNCaP cells assessed as suppression of KLK2 mRNA expression at 5 uM incubated for 48 hrs by SYBR green dye based qRT-PCR analysis. It counts as cell-based. Summed up: as §1
For the next data set, the system named is 22Rv1. The experiment in a line: Inhibition of BET bromodomain in human 22Rv1 cells assessed as suppression of full-length androgen receptor protein expression at 1 to 16 uM incubated for 48 hrs by western blot analysis. The class given is cell-based. The following applies: dose 1-16 µM.
Data set [11] relates to VCaP. The experiment in a line: Inhibition of BET bromodomain in human VCaP cells assessed as suppression of KLK2 mRNA expression at 5 uM incubated for 48 hrs by SYBR green dye based qRT-PCR analysis. The class given is cell-based. The essentials: as §1
In a further data set the test system is CWR22R. The experiment in a line: Inhibition of colony formation in human 22Rv1 cells at 0.5 uM incubated for 14 days by crystal violet staining based assay. The class given is functional, cell-based. The following applies: time 14.0 day. The essentials: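 22Rv1 cells cultured with vehicle (DMSO) or compound at 0.5, 1.0 or 2.0 µM for 14 days, then stained and colonies assessed.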

For data set [12], the system named is LNCaP. The experiment in a line: Inhibition of BET bromodomain in human LNCaP cells assessed as suppression of PSA mRNA expression at 5 uM incubated for 48 hrs by SYBR green dye based qRT-PCR analysis. The class given is cell-based. Summed up:
as §1

The subject of a further data set is Hs-578T. The experiment in a line: Antiproliferative activity against human Hs-578T cells assessed as reduction in cell viability incubated for 72 hrs by cell-titer glo assay. The class given is functional, cell-based.
The next data set has as its system MCF7. The experiment in a line: Antiproliferative activity against human MCF-7 cells assessed as reduction in cell viability incubated for 96 hrs by cell-titer glo assay. The class given is functional, cell-based. As to conditions: MCF7, 96 h.
Data set [13] has as its system VCaP. The experiment in a line: Inhibition of BET bromodomain in human VCaP cells assessed as suppression of ERG mRNA expression at 5 uM incubated for 48 hrs by SYBR green dye based qRT-PCR analysis. The class given is cell-based. The essentials: as §1
Data set [14] has as its system VCaP. In words: Inhibition of BET bromodomain in human VCaP cells assessed as suppression of PSA mRNA expression at 5 uM incubated for 48 hrs by SYBR green dye based qRT-PCR analysis. The class given is cell-based. The essentials: as §1
For a further data set, the system named is HT-29. The experiment in a line: Antiproliferative activity against human HT-29 cells assessed as reduction in cell viability incubated for 120 hrs by cell-titer glo assay. It counts as functional, cell-based. The following applies: HT-29, 120 h.
The next data set has as its system MV4-11. In words: Antiproliferative activity against human MV4-11 cells assessed as reduction in cell viability incubated for 120 hrs by cell-titer glo assay. It counts as functional, cell-based. As to conditions: MV4-11, 120 h.
The test system of the next data set is NCI-H1975. The experiment in a line: Antiproliferative activity against human NCI-H1975 cells assessed as reduction in cell viability incubated for 72 hrs by cell-titer glo assay. It counts as functional, cell-based. The following applies: NCI-H1975, 72 h.
Data set [15] has as its system LNCaP. In words: Inhibition of BET bromodomain in human LNCaP cells assessed as suppression of Myc mRNA expression at 5 uM incubated for 48 hrs by SYBR green dye based qRT-PCR analysis. It counts as cell-based. The essentials:
as §1

Data set [16] deals with VCaP. In words: Inhibition of BET bromodomain in human VCaP cells assessed as suppression of AR-V7 mRNA expression at 5 uM incubated for 48 hrs by SYBR green dye based qRT-PCR analysis. It counts as cell-based. Summed up:
as §1

As usually defined, the IC50 is the concentration that gives 50% inhibition. As usually defined, the AUC is the area under the concentration-time curve, a measure of exposure. High values mean more exposure, low ones less exposure. As to `COc1cc2onc(C)c2cc1NS(=O)(=O)c1cc(Br)ccc1OC`, the inhibition result with LNCaP [1] and in the data set with LNCaP C4-2B [6] was “Dose-dependent effect” each time. Moreover, the IC50 was more than 3 µM in the data set with PC-3; 1 µM in the data set with Hs-578T; 1 µM in the data set on MCF7; 0.4 µM in the data set with HT-29; 0.4 µM in the data set on MV4-11; 2.5 µM with NCI-H1975. In addition, the inhibition in vivo at 50 mg/kg with LNCaP C4-2B [2] came out at 70%. The compound further came in with an AUC in [3] of 1170 ng·h/mL. For the same compound, the inhibition result with VCaP [4], in the data set on VCaP [5], in the data set with LNCaP [8], in the data set with VCaP [9], in the data set with LNCaP [10] and in the data set with 22Rv1 was “Active” in each case. In addition, the inhibition entry in the data set with VCaP [11], in the data set with CWR22R, in the data set on LNCaP [12], with VCaP [13], in the data set with VCaP [14] and with LNCaP [15] was “Active” in each case. Further, the inhibition entry in the data set on VCaP [16] was “Active”. The Activity entry in data set [7] was “Non-Toxic”.

As to `Cc1noc2ccc(-c3nc4ccc(N5CCOC[C@@H]5C)cc4n3CC3CCCCC3)cc12`, the inhibition result with LNCaP [1] and in the data set on LNCaP C4-2B [6] was “Dose-dependent effect” each time. Besides, the IC50 in the data set on PC-3 is more than 3 µM; in the data set on Hs-578T it was 1 µM; with MCF7, 1 µM; in the data set with HT-29, 0.4 µM; with MV4-11, 0.4 µM; in the data set with NCI-H1975, more than 5 µM. Also, the inhibition in vivo at 50 mg/kg in the data set with LNCaP C4-2B [2] stood at 51%. For the same compound, the AUC in data set [3] is 881 ng·h/mL. The inhibition result in the data set with VCaP [4], with VCaP [5], in the data set with LNCaP [8], with VCaP [9], in the data set with LNCaP [10] and in the data set with 22Rv1 was “Active” throughout. Further, the inhibition entry in the data set on VCaP [11], in the data set with CWR22R, in the data set with LNCaP [12], in the data set on VCaP [13], with VCaP [14] and with LNCaP [15] was “Active” in each case. In addition, the inhibition result in the data set on VCaP [16] was “Active”. Further, in data set [7], the Activity entry is given as “Non-Toxic”.
